Experiments:
[1] = molecular target: Serine/threonine-protein kinase/endoribonuclease IRE1 (Homo sapiens, UniProt O75460); experiment: Inhibition of human IRE1alpha using 5'[6FAM]-GAGUCCGCAGCACUC-[BHQ1]3' substrate by biochemical fluorescence quenching assay
In short: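 RNase activity of autophosphorylated IRE1α, read as cleavage of an XBP1 stem-loop RNA substrate. This format picks up inhibitors acting at either the kinase or the RNase domain.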

[2] = tested on: HT-1080; experiment: Inhibition of human XBP1 splicing in human HT1080-CMV-XBP1-Luciferase cells assessed as luciferase signal by Promega Bright-Glo luciferase assay; assay type: functional
In short: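 HT1080 cells carried an XBP1–luciferase fusion that is in frame and expressed only from the spliced XBP1 transcript. Thapsigargin induced the UPR and activated IRE1α to drive splicing. The luciferase signal was quantified as the measure of cellular XBP1 splicing.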

[3] = Inhibition of aurora (unknown origin) assessed as phosphorylation of histone H3; parameters: species or system Homo sapiens
[4] = molecular target: Mitogen-activated protein kinase 10 (Homo sapiens, UniProt P53779); experiment: Inhibition of human wild type JNK3 using biotinylated ATF2 substrate assessed as phosphorylation at thr53 on ATF2 by fluorescent plate reader
Chain of Mitogen-activated protein kinase 10 (P53779 whole entry): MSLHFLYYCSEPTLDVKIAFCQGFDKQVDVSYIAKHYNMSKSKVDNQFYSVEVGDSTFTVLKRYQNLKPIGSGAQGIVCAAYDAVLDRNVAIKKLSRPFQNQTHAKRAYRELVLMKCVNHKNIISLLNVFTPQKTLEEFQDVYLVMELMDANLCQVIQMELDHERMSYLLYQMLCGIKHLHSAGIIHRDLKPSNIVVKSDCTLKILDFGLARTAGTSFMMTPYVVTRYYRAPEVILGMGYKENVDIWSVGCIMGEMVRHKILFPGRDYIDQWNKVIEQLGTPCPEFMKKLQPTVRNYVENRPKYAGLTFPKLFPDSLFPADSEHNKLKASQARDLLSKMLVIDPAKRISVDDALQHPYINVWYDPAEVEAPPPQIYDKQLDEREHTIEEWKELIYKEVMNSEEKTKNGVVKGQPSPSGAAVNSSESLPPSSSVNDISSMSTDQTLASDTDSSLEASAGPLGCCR

Chain of Serine/threonine-protein kinase/endoribonuclease IRE1 (O75460 whole entry, the tested form may be a part): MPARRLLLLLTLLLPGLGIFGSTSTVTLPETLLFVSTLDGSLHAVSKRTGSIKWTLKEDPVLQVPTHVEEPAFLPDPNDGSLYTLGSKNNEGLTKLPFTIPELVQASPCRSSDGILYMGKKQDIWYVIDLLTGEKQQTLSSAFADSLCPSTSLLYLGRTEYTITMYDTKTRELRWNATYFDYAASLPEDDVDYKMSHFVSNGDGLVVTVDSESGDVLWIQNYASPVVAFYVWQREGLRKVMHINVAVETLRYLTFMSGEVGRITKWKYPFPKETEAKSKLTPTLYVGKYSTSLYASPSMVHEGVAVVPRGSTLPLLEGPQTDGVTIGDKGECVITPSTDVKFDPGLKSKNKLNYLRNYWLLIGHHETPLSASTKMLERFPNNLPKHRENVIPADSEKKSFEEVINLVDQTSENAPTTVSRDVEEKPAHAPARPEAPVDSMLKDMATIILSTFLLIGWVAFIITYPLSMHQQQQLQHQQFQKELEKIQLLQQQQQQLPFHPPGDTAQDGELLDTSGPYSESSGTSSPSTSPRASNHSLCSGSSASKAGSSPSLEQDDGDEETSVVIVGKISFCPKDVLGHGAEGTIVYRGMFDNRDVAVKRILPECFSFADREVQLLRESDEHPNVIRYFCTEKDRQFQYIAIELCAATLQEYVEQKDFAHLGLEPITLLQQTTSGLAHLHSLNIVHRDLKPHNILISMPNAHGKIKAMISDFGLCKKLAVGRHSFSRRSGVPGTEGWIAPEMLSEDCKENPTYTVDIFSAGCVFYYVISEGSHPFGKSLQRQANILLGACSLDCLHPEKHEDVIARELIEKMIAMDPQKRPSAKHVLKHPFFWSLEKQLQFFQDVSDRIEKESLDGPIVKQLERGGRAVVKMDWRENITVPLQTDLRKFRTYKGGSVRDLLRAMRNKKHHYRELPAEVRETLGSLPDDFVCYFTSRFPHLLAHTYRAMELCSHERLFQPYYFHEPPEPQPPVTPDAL

Question: Which results are given for `Cc1cc(Nc2nc3ccccc3[nH]2)c2ccccc2c1Oc1ncccc1-c1ccnc(NCCN(C)C)n1`?
Answer: IC50 [1]: 14 nM; IC50 [2]: 200 nM; IC50 [3]: > 50000 nM; IC50 [4]: 710 nM

Question: Which results are given for `CN(C)CCNc1nccc(-c2cccnc2Oc2ccc(Nc3nc4ccccc4[nH]3)c3ccccc23)n1`?
Answer: IC50 [1]: 71 nM; IC50 [2]: 270 nM; IC50 [3]: 16000 nM; IC50 [4]: 350 nM

Question: With `CN1CCCC(Nc2nccc(-c3cccnc3Oc3ccc(Nc4nc5ccccc5[nH]4)c4ccccc34)n2)C1` (centres undefined) as the compound, how does the IC50 [1] read?
Answer: Its IC50 is 29 nM.

Question: What about the IC50 [2] of the same compound?
Answer: The IC50 was 310 nM.

Question: What about the IC50 [4] of the same compound?
Answer: Its IC50 is 5.5 nM.

Question: Which IC50 [1] does the source give for `c1cnc(Oc2ccc(Nc3nc4ccccc4[nH]3)c3ccccc23)c(-c2ccnc(N[C@@H]3CCCNC3)n2)c1` here?
Answer: Its IC50 is 51 nM.

Question: And the IC50 [2]?
Answer: Its IC50 is 570 nM.

Question: And the IC50 [4]?
Answer: Its IC50 is 14 nM.

Question: With `OCCNc1nccc(-c2cccnc2Oc2ccc(Nc3nc4ccccc4[nH]3)c3ccccc23)n1` as the compound, how does the IC50 [1] read?
Answer: The IC50 was 170 nM.

Question: What about the IC50 [2] of the same compound?
Answer: Its IC50 is 870 nM.

Question: And the IC50 [4]?
Answer: The IC50 was 12 nM.

Question: For `Cc1cc(NS(=O)(=O)c2ccccc2Cl)c2ccccc2c1Oc1ncccc1-c1ccnc(N[C@H]2CC[C@H](N)CC2)n1`, which IC50 [1] is on record?
Answer: The IC50 was 14 nM.

Question: And the IC50 [2]?
Answer: Its IC50 is 42 nM.

Question: And the IC50 [4]?
Answer: The IC50 was 1600 nM.

Question: Which results are given for `Cc1cc(Nc2nc3ccccc3o2)c2ccccc2c1Oc1ncccc1-c1ccnc(N[C@H]2CC[C@H](N)CC2)n1`?
Answer: IC50 [1]: 14 nM; IC50 [2]: 51 nM; IC50 [4]: 7 nM

Question: Which IC50 [1] does the source give for `N[C@H]1CC[C@H](Nc2nccc(-c3cccnc3Oc3ccc(Nc4nc5ccccc5[nH]4)c4ccccc34)n2)CC1` here?
Answer: The IC50 was 11 nM.

Question: And the IC50 [2]?
Answer: Its IC50 is 33 nM.

Question: And the IC50 [4]?
Answer: The IC50 was 1.9 nM.

Question: With `Cc1cc(NS(=O)(=O)c2ccccc2)c2ccccc2c1Oc1ncccc1-c1ccnc(N[C@H]2CC[C@H](N)CC2)n1` as the compound, how does the IC50 [1] read?
Answer: Its IC50 is 45 nM.

Question: And the IC50 [2]?
Answer: The IC50 was 590 nM.

Question: And the IC50 [4]?
Answer: The IC50 was 2200 nM.

Question: Which IC50 [1] does the source give for `COc1ccccc1S(=O)(=O)Nc1cc(C)c(Oc2ncccc2-c2ccnc(N[C@H]3CC[C@H](N)CC3)n2)c2ccccc12` here?
Answer: Its IC50 is 54 nM.

Question: What about the IC50 [2] of the same compound?
Answer: Its IC50 is 440 nM.

Question: What about the IC50 [4] of the same compound?
Answer: Its IC50 is 1200 nM.

Question: What does the source list for `Cc1cc(NS(=O)(=O)c2ccccc2C#N)c2ccccc2c1Oc1ncccc1-c1ccnc(N[C@H]2CC[C@H](N)CC2)n1`?
Answer: IC50 [1]: 12 nM; IC50 [2]: 62 nM; IC50 [4]: 400 nM

Question: For `Cc1ccc2c(NS(=O)(=O)c3ccccc3Cl)cccc2c1Oc1ncccc1-c1ccnc(N[C@H]2CC[C@H](N)CC2)n1`, which IC50 [1] is on record?
Answer: Its IC50 is 22 nM.

Question: And the IC50 [2]?
Answer: Its IC50 is 120 nM.

Question: And the IC50 [4]?
Answer: Its IC50 is 540 nM.

Question: With `Cc1ccc2c(NS(=O)(=O)c3ccccc3Cl)cccc2c1Oc1ncccc1-c1ccnc(N[C@H]2CCCNC2)n1` as the compound, how does the IC50 [1] read?
Answer: Its IC50 is 13 nM.

Question: What about the IC50 [2] of the same compound?
Answer: Its IC50 is 99 nM.

Question: What about the IC50 [4] of the same compound?
Answer: Its IC50 is 2500 nM.

Question: Which IC50 [1] does the source give for `Cc1cc(Nc2nc3ccccc3[nH]2)c2ccccc2c1Oc1ncccc1-c1ccnc(N[C@H]2CC[C@H](N)CC2)n1` here?
Answer: Its IC50 is 6.4 nM.

Question: And the IC50 [2]?
Answer: Its IC50 is 33 nM.

Question: And the IC50 [4]?
Answer: The IC50 was 1.9 nM.

Question: For `c1cnc(Oc2ccc(Nc3nc4ccccc4[nH]3)c3ccccc23)c(-c2ccnc(N[C@H]3CCCNC3)n2)c1`, which IC50 [1] is on record?
Answer: Its IC50 is 9.7 nM.

Question: And the IC50 [2]?
Answer: Its IC50 is 31 nM.

Question: And the IC50 [4]?
Answer: Its IC50 is 31 nM.

Question: With `N[C@H]1CC[C@H](Nc2nccc(-c3cccnc3Oc3ccc(NS(=O)(=O)c4ccccc4Cl)c4ccccc34)n2)CC1` as the compound, how does the IC50 [1] read?
Answer: Its IC50 is 31 nM.

Question: What about the IC50 [2] of the same compound?
Answer: Its IC50 is 580 nM.

Question: What about the IC50 [4] of the same compound?
Answer: Its IC50 is 400 nM.

Question: What does the source list for `Cc1cc(Nc2nc3ccccc3[nH]2)c2ccccc2c1Oc1ncccc1-c1ccnc(N[C@H]2CCCNC2)n1`?
Answer: IC50 [1]: 5.1 nM; IC50 [2]: 13 nM; IC50 [4]: 20 nM

Question: Which IC50 [1] does the source give for `CC(C)CCNc1nccc(-c2cccnc2Oc2ccc(Nc3nc4ccccc4[nH]3)c3ccccc23)n1` here?
Answer: Its IC50 is greater than 99000 nM.

Question: What about the IC50 [2] of the same compound?
Answer: The IC50 was 15000 nM.

Question: And the IC50 [4]?
Answer: Its IC50 is 32 nM.

Question: For `N[C@H]1CC[C@@H](Nc2nccc(-c3cccnc3Oc3ccc(Nc4nc5ccccc5[nH]4)c4ccccc34)n2)CC1`, which IC50 [1] is on record?
Answer: The IC50 was 43 nM.

Question: What about the IC50 [2] of the same compound?
Answer: Its IC50 is 340 nM.

Question: And the IC50 [4]?
Answer: The IC50 was 7.5 nM.

From ChEMBL document CHEMBL3352477 (ACS Med Chem Lett, 2015)
